In ChEMBL document CHEMBL5136966, “Synthesis and biological evaluation of N 6 derivatives of 8-azapurine as novel antiplatelet agents” (RSC Med Chem, 2021):

Key:
[1] = Antiplatelet activity against ADP-induced human platelet in platelet rich plasma assessed as inhibition of platelet aggregation at 10 uM preincubated for 2 mins followed by ADP stimulation and measured for 5 mins by aggregometry relative to control; format: functional; details: 7 min
In short: (§1)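 Human whole blood anticoagulated with 3.8% sodium citrate (1:9 v/v); PRP by centrifugation at 300 rpm for 20 min at room temperature, PPP at 900 rpm for 10 min. Compound in DMSO (final under 0.5%) added to PRP, 2 min at 37 °C, then ADP 10 μM. Aggregometer stirred at 900 rpm, 37 °C, calibrated with PRP and PPP, read 5 min (Born). Inhibition from maximal trace height versus DMSO vehicle.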

[2] = Antiplatelet activity against ADP-induced human platelet in platelet rich plasma assessed as inhibition of platelet aggregation at 3 uM preincubated for 2 mins followed by ADP stimulation and measured for 5 mins by aggregometry relative to control; format: functional; details: 7 min; in short: as §1
[3] = Antiplatelet activity against ADP-induced human platelet in platelet rich plasma assessed as inhibition of platelet aggregation preincubated for 2 mins followed by ADP stimulation and measured for 5 mins by aggregometry; format: functional, cell-based; in short: as §1
Platelet = experiment: Potency index, ratio of ticagrelor IC50 to test compound IC50 for antiplatelet activity against ADP-induced human platelet in platelet rich plasma assessed as inhibition of platelet aggregation; format: functional
Mus musculus [4] = experiment: Antiplatelet activity against ADP-induced platelet aggregation in mouse assessed as inhibition of platelet aggregation at 2.5 mg/kg, iv measured after 1 hr by turbidimetric method relative to control; format: functional
In short: (§2)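 Male mice of about 20 g received compound iv (2.5 mg/kg) or orally (5 mg/kg). After 1 h, blood was drawn from the abdominal aorta into 3.8% citrate. PRP was obtained at 1000 rpm for 7 min, adjusted with PPP to about 2 × 10^6 platelets/mL and incubated 10 min at 37 °C. ADP final 5 μM; turbidimetric aggregation read, PRP as zero and PPP as 100%.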

Mus musculus [5] = experiment: Antiplatelet activity against ADP-induced platelet aggregation in mouse assessed as inhibition of platelet aggregation at 5 mg/kg, po measured after 1 hr by turbidimetric method relative to control; format: functional; in short: as §2
[6] = Toxicity in mouse assessed as bleeding time at 5 mg/kg, po administered via gavage measured after 1 hr by bleeding tail test (reference value: 5.2 mins); format: organism-based; details: in vivo
[7] = Toxicity in mouse assessed as blood loss at 5 mg/kg, po administered via gavage measured after 1 hr by bleeding tail test (reference value: 34.92 uL); format: organism-based; details: in vivo
[8] = Toxicity in mouse assessed as death at 1500 mg/kg, po administered via gavage measured for 14 days; format: organism-based; details: in vivo, 336 h, time 14 day
In short: (§3)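 Single-dose oral gavage study run under GLP. Forty mice (20 male, 20 female) were randomly split into a treated group and a vehicle group of 20 each (10 male, 10 female). The vehicle group got aqueous sodium carboxymethyl cellulose.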

[9] = Toxicity in mouse assessed as change in body weight at 1500 mg/kg, po administered via gavage measured for 14 days; format: organism-based; details: in vivo, 336 h, time 14 day; in short: as §3
[10] = Stability of compound in PBS buffer incubated for 1 week at 37 degC; format: physicochemical; details: time 1 weeks, read-out: Stability
[11] = Stability of compound in fasted-state simulated gastric fluid incubated for 1 day; format: ADME; details: read-out: Stability
[12] = Stability of compound in fasted-state simulated intestinal fluid incubated for 1 day; format: ADME; details: read-out: Stability
[13] = Stability in mouse liver microsomes measured after 1 hr; format: ADME, Microsome; details: read-out: Stability
[14] = Stability in mouse liver microsomes measured after 2 hrs; format: ADME, Microsome; details: read-out: Stability
P2Y purinoceptor 12 = P2Y purinoceptor 12 (Homo sapiens, UniProt Q9H244); experiment: Inhibition of P2Y12 receptor in human platelet assessed as reduction in ADP-induced VASP phosphorylation by flow cytometry; format: functional, cell-based
P2Y purinoceptor 12, sequence (Q9H244 whole entry): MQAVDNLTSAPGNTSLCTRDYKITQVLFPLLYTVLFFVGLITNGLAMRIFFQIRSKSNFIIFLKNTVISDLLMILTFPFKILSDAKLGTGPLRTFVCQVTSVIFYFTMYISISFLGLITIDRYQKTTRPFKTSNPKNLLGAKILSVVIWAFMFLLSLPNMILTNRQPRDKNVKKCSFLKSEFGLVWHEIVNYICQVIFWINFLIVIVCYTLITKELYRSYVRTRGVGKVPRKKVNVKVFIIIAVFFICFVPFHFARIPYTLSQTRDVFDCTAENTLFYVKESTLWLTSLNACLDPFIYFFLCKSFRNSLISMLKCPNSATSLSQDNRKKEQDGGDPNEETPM

SMILES	inhibition at 10 µM [1] [%]	inhibition at 3 µM [2] [%]	IC50 [3] [nM]	further results
CCCSc1nc(N/N=C/c2ccccc2)c2nnn([C@@H]3C[C@H](O)[C@@H](O)[C@H]3O)c2n1	100	81.6	450	Ratio IC50 (Platelet): 2
CCCSc1nc(N/N=C/c2ccc(F)c(F)c2)c2nnn([C@@H]3C[C@H](O)[C@@H](O)[C@H]3O)c2n1	96.5	62.7	–	–
CCCSc1nc(N/N=C/c2ccccc2O)c2nnn([C@@H]3C[C@H](O)[C@@H](O)[C@H]3O)c2n1	92.1	83.6	670	–
CCCSc1nc(N/N=C/c2cccc(O)c2)c2nnn([C@@H]3C[C@H](O)[C@@H](O)[C@H]3O)c2n1	100	93.4	200	Ratio IC50 (Platelet): 4; inhibition in vivo at 2.5 mg/kg (Mus musculus [4]): 62.2%; inhibition in vivo at 5 mg/kg (Mus musculus [5]): 73.3%; Time [6]: 10.4 min; Activity [7]: 44.5 µL; Activity [8]: Non-Toxic; Activity [9]: Non-Toxic; remaining at 168 h [10]: 98.3%; remaining at 24 h [11]: 96.7%; remaining at 24 h [12]: 97.4%; remaining at 1 h [13]: 81.2%; remaining at 2 h [14]: 73.7%; IC50 (P2Y purinoceptor 12): 46 nM
CCCSc1nc(N/N=C/c2ccc(O)cc2)c2nnn([C@@H]3C[C@H](O)[C@@H](O)[C@H]3O)c2n1	100	86.3	780	–
CCCSc1nc(N/N=C/c2ccc(O)cc2O)c2nnn([C@@H]3C[C@H](O)[C@@H](O)[C@H]3O)c2n1	98.3	63.4	–	–
CCCSc1nc(N/N=C/c2ccccc2OC)c2nnn([C@@H]3C[C@H](O)[C@@H](O)[C@H]3O)c2n1	48.7	11.7	–	–
CCCSc1nc(N/N=C/c2ccc(OC)cc2)c2nnn([C@@H]3C[C@H](O)[C@@H](O)[C@H]3O)c2n1	81.5	71.4	1300	–
CCCSc1nc(N/N=C/c2ccc(OC)c(OC)c2)c2nnn([C@@H]3C[C@H](O)[C@@H](O)[C@H]3O)c2n1	78.3	33.4	–	–
CCCSc1nc(N/N=C/c2ccccc2Cl)c2nnn([C@@H]3C[C@H](O)[C@@H](O)[C@H]3O)c2n1	83.2	51.6	–	–
CCCSc1nc(N/N=C/c2ccc(Cl)cc2)c2nnn([C@@H]3C[C@H](O)[C@@H](O)[C@H]3O)c2n1	53.7	7	–	–
CCCSc1nc(N/N=C/c2ccc(Cl)cc2Cl)c2nnn([C@@H]3C[C@H](O)[C@@H](O)[C@H]3O)c2n1	50.1	–	–	–
CCCSc1nc(N/N=C/c2cccc([N+](=O)[O-])c2)c2nnn([C@@H]3C[C@H](O)[C@@H](O)[C@H]3O)c2n1	88.6	76.3	660	–
CCCSc1nc(N/N=C/c2ccc([N+](=O)[O-])cc2)c2nnn([C@@H]3C[C@H](O)[C@@H](O)[C@H]3O)c2n1	62.7	5	–	–
CCCSc1nc(N/N=C/c2ccccn2)c2nnn([C@@H]3C[C@H](O)[C@@H](O)[C@H]3O)c2n1	71.7	36.4	–	–
CCCSc1nc(N/N=C/c2cccs2)c2nnn([C@@H]3C[C@H](O)[C@@H](O)[C@H]3O)c2n1	95.4	80.5	400	–
CCCSc1nc(NC2CC2)c2nnn([C@@H]3C[C@H](OCCO)[C@@H](O)[C@H]3O)c2n1	14.8	–	–	–
CCCNc1nc(SCCC)nc2c1nnn2[C@@H]1C[C@H](OCCO)[C@@H](O)[C@H]1O	13.6	–	–	–
CCCSc1nc(NC2CC2)c2nnn([C@@H]3C[C@H](O)[C@@H](O)[C@H]3O)c2n1	86.3	–	820	–
CCCSc1nc(N/N=C/c2ccc(Cl)cc2)c2nnn([C@@H]3C[C@H](OCCO)[C@@H](O)[C@H]3O)c2n1	69.1	9.1	–	–

SMILES	inhibition at 10 µM [1] [%]	inhibition at 3 µM [2] [%]	IC50 [3] [nM]	further results
CCCSc1nc(NCCc2cccc(F)c2)c2nnn([C@@H]3C[C@H](O)[C@@H](O)[C@H]3O)c2n1	68.3	–	–	–
CCCSc1nc(NC2CCCCC2)c2nnn([C@@H]3C[C@H](OCCO)[C@@H](O)[C@H]3O)c2n1	5.3	–	–	–
CCCSc1nc(NCC)c2nnn([C@@H]3C[C@H](OCCO)[C@@H](O)[C@H]3O)c2n1	21.4	–	4890	–
CCCSc1nc(NCCc2ccc(O)cc2)c2nnn([C@@H]3C[C@H](O)[C@@H](O)[C@H]3O)c2n1	76.8	–	–	–
CCCSc1nc(NC2CCCC2)c2nnn([C@@H]3C[C@H](OCCO)[C@@H](O)[C@H]3O)c2n1	8.1	–	–	–
CCCNc1nc(SCCC)nc2c1nnn2[C@@H]1C[C@H](O)[C@@H](O)[C@H]1O	68.6	–	–	–
CCCSc1nc(NCC(C)C)c2nnn([C@@H]3C[C@H](OCCO)[C@@H](O)[C@H]3O)c2n1	7.8	–	–	–
CCCCNc1nc(SCCC)nc2c1nnn2[C@@H]1C[C@H](OCCO)[C@@H](O)[C@H]1O	40.8	–	3160	–
CCCSc1nc(NCCCO)c2nnn([C@@H]3C[C@H](OCCO)[C@@H](O)[C@H]3O)c2n1	13.9	–	–	–
CCCSc1nc(N/N=C/c2cccc([N+](=O)[O-])c2)c2nnn([C@@H]3C[C@H](OCCO)[C@@H](O)[C@H]3O)c2n1	95.5	77.3	–	–
CCCSc1nc(NCCO)c2nnn([C@@H]3C[C@H](OCCO)[C@@H](O)[C@H]3O)c2n1	15.2	–	–	–
CCCSc1nc(N/N=C/c2ccc([N+](=O)[O-])cc2)c2nnn([C@@H]3C[C@H](OCCO)[C@@H](O)[C@H]3O)c2n1	90.9	70.9	–	–
CCCSc1nc(N/N=C/c2cccc(O)c2)c2nnn([C@@H]3C[C@H](OCCO)[C@@H](O)[C@H]3O)c2n1	100	85.4	580	–
CCCSc1nc(N/N=C/c2ccc(F)c(F)c2)c2nnn([C@@H]3C[C@H](OCCO)[C@@H](O)[C@H]3O)c2n1	85.4	46.3	–	–
CCCSc1nc(NCCO)c2nnn([C@@H]3C[C@H](O)[C@@H](O)[C@H]3O)c2n1	69.4	–	–	–
CCCSc1nc(NCCc2ccccc2)c2nnn([C@@H]3C[C@H](O)[C@@H](O)[C@H]3O)c2n1	33.4	–	–	–
CCCSc1nc(NCCCc2ccccc2)c2nnn([C@@H]3C[C@H](O)[C@@H](O)[C@H]3O)c2n1	29.3	–	–	–
CCCSc1nc(NCCCO)c2nnn([C@@H]3C[C@H](O)[C@@H](O)[C@H]3O)c2n1	70.3	–	1780	–
CCCCNc1nc(SCCC)nc2c1nnn2[C@@H]1C[C@H](O)[C@@H](O)[C@H]1O	85.4	–	–	–
CCCSc1nc(N[C@@H]2C[C@H]2c2ccc(F)c(F)c2)c2nnn([C@@H]3C[C@H](OCCO)[C@@H](O)[C@H]3O)c2n1 [TICAGRELOR]	92.7	78.6	740	inhibition in vivo at 2.5 mg/kg (Mus musculus [4]): 52.2%; inhibition in vivo at 5 mg/kg (Mus musculus [5]): 69.4%; Time [6]: > 20 min; Activity [7]: 73.25 µL; IC50 (P2Y purinoceptor 12): 39 nM
